# Only some compounds are listed: those with a hit (about 4.9% of all), similar ones and a draw of the others.
# STAT3 activator: IL-6 driven STAT3 reporter potentiators, primary screen, U3A cells, luciferase, luminescence, MLSCN library; IL-6 STAT3-luciferase reporter; 100% = signal with IL-6 EC80 alone; activation (% of control), % at 5.6 µM; hit rate 0.91% among 190,000; AID 871, 2007;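 active = activation above the screen-wide mean of compound activation plus 3 SD, cut at about 130% in these data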;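 note: 0% = background luminescence of wells with medium and substrate only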
#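 Material: STAT3-luciferase reporter U3A cells; Probe or stimulus: IL-6 (33 ng/mL); Incubation: compound pre-incubation 1 h before IL-6, then 6 h stimulation at 37 °C; Technique: luminescence from STAT3-driven luciferase reporter; Evaluation: % activation versus median of IL-6-stimulated wells; Controls: IL-6-only high control.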
# APP 5'UTR act: activators of APP 5'UTR luciferase reporter, primary screen, SH-SY5Y cells; SH-SY5Y APP 5'UTR luciferase reporter, luminescence; zero percent = DMSO vehicle wells; activation, % at 2 µM; AID 1276, 2008; hit rate 1% among 190,000;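 active = activation above a set limit, based on mean plus 3 SD of controls, cut at about 140% in these data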
# STAT3 inh-1: IL-6 driven STAT3 reporter inhibitors, primary screen, U3A cells, luciferase, luminescence, MLSCN library. AID 862, 2007. hit rate 0.89% among 190,000. inhibition, % at 5.5 µM. IL-6 STAT3-luciferase reporter; host cell line lacks STAT1;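 active = inhibition above the mean inhibition across all screened compounds plus 3 SD, cut at about 44% in these data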;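 note: 0% = DMSO only wells and 100% = 100 µM nifuroxazide control wells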
# NF-kB expr up: activators of NF-kB expression in neurons, primary screen, cell-based, HTS. AID 1239, 2008. human neuronal cells, NF-kB reporter expression; stronger effect = higher value. hit rate 1.6% among 190,000. fold change at 12.5 µM; in the data active = fold change above about 3.3
# STAT1 inh: STAT1 signaling inhibitors, primary screen, cell-based, HTS, luciferase reporter. hit rate 0.35% among 200,000. inhibition, % at 5.5 µM. NIH 3T3 STAT1-luciferase reporter, IFN-gamma, luminescence;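 active = inhibition above a set limit, the mean inhibition across all tested compounds plus 3 SD, cut at about 34% in these data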;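 note: 0% = IFN-gamma with DMSO and 100% = IFN-gamma with 300 µM nifuroxazide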
# STAT1 activator: STAT1 signaling activators, primary screen, cell-based, HTS, luciferase reporter; NIH 3T3 STAT1-luciferase reporter, IFN-gamma, luminescence; 100% = IFN-gamma alone, no compound; activation (% of control), % at 5.5 µM; hit rate 2.6% among 200,000;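 active = activation above the screen-wide mean activation plus 3 SD, cut at about 130% in these data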;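 note: raw ratio to IFN-gamma control signal so 100% means no change and 0% no light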
# STAT3 inh-2: STAT3 reporter inhibitors, retest of hits, confirmation, U3A cells, luciferase, luminescence; hit rate 45% among 1,200; shares compounds with STAT3 inh-1; inhibition, % at 5.7 µM; AID 1265, 2008; IL-6 STAT3 luciferase reporter; cell line lacks STAT1;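 active = inhibition above the hit cutoff computed for the primary STAT3 screen, cut at about 44% in these data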;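 note: 0% = IL-6 plus DMSO and 100% = IL-6 plus nifuroxazide control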
# NFkB inh STAT3ct: NF-kB reporter inhibitors in human cells, confirmation, counter-screen for STAT3 inhibitor project, cell-based, HEK293T, luciferase, TNF-alpha stimulus; shares compounds with STAT3 inh-1; TNF-alpha induced; inhibition, % at 5.7 µM; hit rate 36% among 1,200;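 active = inhibition above the mean of solvent-only control wells plus 3 SD, cutoff set per campaign, cut at about 13% in these data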;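 note: 0% = TNF-alpha with DMSO and 100% = TNF-alpha with MG high control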
# STAT1 inh 2: STAT1 reporter inhibitors, IFN-gamma induced, confirmation, counter-screen for STAT3 inhibitor project, cell-based, NIH 3T3, luciferase luminescence; shares compounds with STAT3 inh-1; NIH 3T3 STAT1-luciferase reporter; inhibition, % at 5.7 µM; hit rate 27% among 1,200; AID 1317, 2008;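 active = inhibition above the mean plus 3 SD of solvent-only control wells, limit set per screening run, cut at about 16% in these data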;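 note: 0% = DMSO with IFN-gamma and 100% = nifuroxazide control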
# STAT1 act conf: STAT1 signaling activators, confirmation, cell-based, HTS, luciferase reporter; NIH 3T3 STAT1-luciferase reporter, IFN-gamma potentiation, luminescence; 100% = IFN-gamma EC80 alone, no compound; AID 1262, 2008; activation (% of control), % at 5.7 µM; hit rate 97% among 1,200; shares compounds with STAT1 activator;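 active = activation above a set limit carried over from the earlier primary STAT1 screen, cut at about 140% in these data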;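 note: simple ratio to median IFN-gamma plus DMSO wells so 0% means no light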
# NFkB act: NF-kB reporter activators, TNF-alpha stimulated, counter-screen for STAT1 activator project, cell-based, HEK293T, luciferase luminescence; shares compounds with STAT1 activator; 100% = TNF-alpha with vehicle only; activation (% of control), % at 5.7 µM; hit rate 43% among 1,200; AID 1306, 2008;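 active = activation above the mean of solvent-only control wells plus 3 SD, set per campaign, cut at about 130% in these data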;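 note: TNF-alpha given at a submaximal dose yielding about 80% of full reporter signal; values are well signal over median control so 100% means no change and 0% no light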
# STAT3 act STAT1c: STAT3 reporter activation by STAT1 hits, confirmation, counter-screen for STAT1 activator project, U3A cells, luciferase, luminescence; activation (% of control), % at 5.7 µM; shares compounds with STAT1 activator; hit rate 46% among 1,200; IL-6; cells lack STAT1; 100 = IL-6 alone, no compound effect;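 active = activation above the solvent-only control well mean plus 3 SD, set per plate batch, cut at about 110% in these data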;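 note: 0% = no luminescence and 100% = median IL-6 plus DMSO wells; higher means more STAT3 reporter activation so hits are non-selective activators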
# The depositor's hits bear a star; x = not tested or not shown.
SMILES,STAT3 activator,APP 5'UTR act,STAT3 inh-1,NF-kB expr up,STAT1 inh,STAT1 activator,STAT3 inh-2,NFkB inh STAT3ct,STAT1 inh 2,others
CC(=O)N1CCN(Cc2nc3cc(NC(=O)Nc4ccccc4)ccc3n2C)CC1,93.2,14.4,13.6,x,-6.5,106.3,x,x,x,
Cc1ccc2oc(-c3cc(NC(=O)c4ncn[nH]4)ccc3O)nc2c1,93.3,5.9,12.6,1.13,-4.9,102.7,x,x,x,
COc1ccc(/C=C\c2nc(=O)c3ccccc3o2)cc1,49.4,127.4,62.3*,7.31*,-1.0,100.2,-9.3,-6.9,-2.9,
Cc1ccc(OCC(=O)Nc2ccc(N3CCN(C(=O)c4ccco4)CC3)cc2)cc1C,89.3,-5.9,14.9,1.06,6.8,92.0,x,x,x,
CCCC(=O)Nc1cccc(-c2nc3ccccc3o2)c1,88.1,14.7,19.8,1.13,-10.0,109.1,x,x,x,
O=C(c1ccc2c(=O)n(-c3ccccc3)c(=S)[nH]c2c1)N1CCCCC1,62.5,2.5,46.7*,1.18,25.5,75.7,50.6*,14.5*,24.9*,
Cc1cnc(NC(=O)c2sc3ccccc3c2Cl)s1,46.2,106.9,63.9*,4.57*,-64.9,158.9*,15.3,24.2*,-50.3,STAT1 act conf=172.3*;NFkB act=70.9;STAT3 act STAT1c=79.1
N/C(=N\N=C\c1cccc(O)c1)c1nonc1N,49.5,154.8*,63.0*,8.69*,-7.3,104.9,27.3,-5.8,-1.7,
CCCCN1C(C)=CC(=C2C(=O)c3ccccc3C2=O)C=C1C,43.2,180.5*,70.8*,3.17,18.4,82.2,16.4,-25.7,-131.9,
COc1ccc(Cc2nnc(NC(=O)C(C)(C)C)s2)cc1,102.1,4.7,2.1,1.16,-13.2,110.6,x,x,x,
Cc1nn(-c2ccccc2Cl)c(Cl)c1/C=N/Nc1cccc(C(=O)O)c1,57.4,2.7,50.8*,9.75*,21.2,80.8,-7.1,60.9*,45.6*,
Cc1ccc(CN2CCN(C3CCOCC3)CC2CCO)cc1 (configuration not stated),102.6,19.2,2.9,0.98,-5.3,102.8,x,x,x,
COc1ccc(NC(C)=O)c(C)c1,96.3,3.8,12.4,1.05,0.5,97.7,x,x,x,
Cc1ccccc1NC(=O)C(=O)NC(C)CCc1ccccc1 (configuration not stated),93.8,-11.2,7.3,1.17,-1.8,101.6,x,x,x,
Cc1ccc(SCC(=O)Nc2ccc(N3CCN(c4ccccc4)CC3)c(F)c2)cc1,106.3,5.5,-1.1,1.06,-3.5,103.2,x,x,x,
Cc1ccc([N+](=O)[O-])cc1NC(=O)c1ccc2c(c1)OCO2,95.1,-26.1,10.9,1.03,1.5,97.3,x,x,x,
CCN(CC)S(=O)(=O)c1ccc(C(=O)OCC(=O)Nc2ccc(-c3nc4ccc(C)cc4s3)cc2)cc1,60.3,151.4*,46.9*,1.55,-59.9,153.4*,29.6,-22.5,-73.8,STAT1 act conf=175.3*;NFkB act=114.4;STAT3 act STAT1c=74.5
COc1ccc(/C=N/n2cnnc2SCCO)cc1OC,111.6,8.8,-12.8,1.41,1.4,98.7,x,x,x,
Cn1c(=O)oc2cc(S(=O)(=O)N3CCCC(C(=O)NC4CCCc5ccccc54)C3)ccc21 (configuration not stated),37.0,-9.9,81.3*,1.42,11.6,89.5,75.4*,34.4*,-6.3,
CCn1nnnc1SCC(=O)Nc1ccc2c(c1)OCO2,100.9,10.2,1.1,1.41,-8.4,105.0,x,x,x,
O=c1c2c(nc3cc(-c4ccc(F)cc4)[nH]n13)CCCC2,55.6,167.6*,52.7*,3.36*,-83.8,176.7*,18.9,-26.7,-133.4,STAT1 act conf=240.4*;NFkB act=115.1;STAT3 act STAT1c=92.5
O=[N+]([O-])c1ccc(/C=N/N=C/c2ccc([N+](=O)[O-])o2)o1,54.5,-94.0,58.3*,0.15,-88.9,182.4*,12.7,-46.9,-45.7,STAT1 act conf=134.5*;NFkB act=137.6*;STAT3 act STAT1c=84.6
O=S(=O)(c1ccc2c(c1)OCCO2)N1CCC(c2nc3ccccc3s2)CC1,54.5,-13.0,53.4*,1.04,8.1,92.5,44.2*,10.3,-6.5,
O=C(Nc1cccc(Cl)c1)Nc1nccs1,102.9,40.2,1.0,1.59,-29.3,126.6,x,x,x,
Cc1ccc(CCNC(=O)c2nnn(-c3cc(C)cc(C)c3)c2N)cc1,99.7,-8.4,3.2,1.2,-4.5,104.1,x,x,x,
Cc1ccc2nc(NC(=O)CSCC(=O)OCC(=O)c3ccc(Br)cc3)sc2c1,32.7,-5.7,87.1*,0.76,36.5*,67.4,66.7*,23.1*,32.9*,
O=[N+]([O-])c1cc(/C=N/NC(=S)Nc2ccccc2Cl)ccc1Cl,99.9,-1.9,3.8,1.55,-16.9,113.6,x,x,x,
CCCCCOc1ccc(Br)cc1CSC(=N)N,60.6,-62.8,49.0*,1.11,33.1,70.4,63.5*,23.2*,21.1*,

# Source: PubChem (several laboratories)
